In ChEMBL document CHEMBL5543163, “Druglike, 18F-labeled PET Tracers Targeting Fibroblast Activation Protein” (J Med Chem, 2024):

Legend:
Prolyl endopeptidase FAP = molecular target: T1, Prolyl endopeptidase FAP (Homo sapiens, UniProt Q12884); test: Inhibition of FAP (unknown origin) using Z-Gly-Pro-7-amino-4-methylcoumarine as fluorogenic substrate preincubated for 15 mins followed by substrate addition and measured after 15 mins
T1 sequence (Q12884 whole entry): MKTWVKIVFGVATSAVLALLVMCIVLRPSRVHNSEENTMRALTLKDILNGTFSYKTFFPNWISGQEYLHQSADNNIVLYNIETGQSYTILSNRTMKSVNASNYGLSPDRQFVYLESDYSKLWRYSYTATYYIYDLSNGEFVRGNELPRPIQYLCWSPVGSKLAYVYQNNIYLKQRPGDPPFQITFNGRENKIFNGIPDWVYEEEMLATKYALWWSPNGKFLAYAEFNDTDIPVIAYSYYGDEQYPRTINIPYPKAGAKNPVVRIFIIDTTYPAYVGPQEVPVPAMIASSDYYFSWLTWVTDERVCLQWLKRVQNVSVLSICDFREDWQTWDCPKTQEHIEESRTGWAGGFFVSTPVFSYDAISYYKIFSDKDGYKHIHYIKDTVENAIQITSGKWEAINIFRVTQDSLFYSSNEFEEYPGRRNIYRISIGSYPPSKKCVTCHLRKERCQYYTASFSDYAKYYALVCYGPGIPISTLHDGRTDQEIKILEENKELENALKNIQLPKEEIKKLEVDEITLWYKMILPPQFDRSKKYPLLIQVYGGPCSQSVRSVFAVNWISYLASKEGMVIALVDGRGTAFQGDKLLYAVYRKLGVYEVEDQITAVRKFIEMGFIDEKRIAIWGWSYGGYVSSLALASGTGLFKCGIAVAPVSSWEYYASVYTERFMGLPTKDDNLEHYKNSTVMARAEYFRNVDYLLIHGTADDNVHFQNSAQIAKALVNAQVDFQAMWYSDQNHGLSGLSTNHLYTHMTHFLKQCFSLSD

Dipeptidyl peptidase 2 = Dipeptidyl peptidase 2 (Homo sapiens, UniProt Q9UHL4); test: Inhibition of DPP2 (unknown origin) using Lys-Ala-pNA as substrate preincubated for 15 mins followed by substrate addition and measured after 15 mins
Dipeptidyl peptidase 9 = Dipeptidyl peptidase 9 (Homo sapiens, UniProt Q86TI2); test: Inhibition of DPP9 (unknown origin) using Ala-Pro-paranitroanilide as chromogenic substrate preincubated for 15 mins followed by substrate addition and measured after 15 mins
Dipeptidyl peptidase 8 = Dipeptidyl peptidase 8 (Homo sapiens, UniProt Q6V1X1); test: Inhibition of DPP8 (unknown origin) using Ala-Pro-paranitroanilide as chromogenic substrate preincubated for 15 mins followed by substrate addition and measured after 15 mins
Dipeptidyl peptidase 4 = Dipeptidyl peptidase 4 (Homo sapiens, UniProt P27487); test: Inhibition of DPP4 (unknown origin) using Ala-Pro-paranitroanilide as chromogenic substrate preincubated for 15 mins followed by substrate addition and measured after 15 mins
Prolyl endopeptidase = molecular target: T2, Prolyl endopeptidase (Homo sapiens, UniProt P48147); test: Inhibition of PREP (unknown origin) using N-succinyl-Gly-Pro-AMC as substrate preincubated for 15 mins followed by substrate addition and measured after 15 mins
T2 sequence (P48147 whole entry): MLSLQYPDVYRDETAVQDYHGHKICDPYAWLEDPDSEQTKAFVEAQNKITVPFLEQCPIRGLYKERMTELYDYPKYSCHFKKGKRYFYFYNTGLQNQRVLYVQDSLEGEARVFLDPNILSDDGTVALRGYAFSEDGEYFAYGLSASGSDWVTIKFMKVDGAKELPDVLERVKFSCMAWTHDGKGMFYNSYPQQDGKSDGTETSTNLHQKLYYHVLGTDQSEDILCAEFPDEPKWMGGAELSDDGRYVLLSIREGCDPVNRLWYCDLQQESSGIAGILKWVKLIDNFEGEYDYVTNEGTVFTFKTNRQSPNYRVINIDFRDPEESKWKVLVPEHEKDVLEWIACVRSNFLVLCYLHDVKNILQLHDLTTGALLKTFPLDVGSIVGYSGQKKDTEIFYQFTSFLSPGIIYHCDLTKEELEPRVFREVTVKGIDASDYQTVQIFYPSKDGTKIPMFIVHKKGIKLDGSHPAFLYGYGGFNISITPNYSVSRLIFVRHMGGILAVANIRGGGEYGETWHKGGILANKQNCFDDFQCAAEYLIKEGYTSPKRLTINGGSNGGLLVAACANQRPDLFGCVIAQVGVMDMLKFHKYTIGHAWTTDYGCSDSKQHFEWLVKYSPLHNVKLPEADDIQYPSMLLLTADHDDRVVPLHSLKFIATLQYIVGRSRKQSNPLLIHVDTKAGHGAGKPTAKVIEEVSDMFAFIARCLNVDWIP

[1] = Stability in CD1 mouse plasma assessed as compound remaining at 185 kBq measured upto 60 mins by radio-HPLC analysis; type: ADME, cell-free; conditions: read-out: Stability
Method in brief: (§1)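 Radiotracer was incubated at 37 °C for up to 60 min in PBS (0.01 M, pH 7.4) or in mouse plasma. Samples were deproteinized with an equal volume of cold ACN and centrifuged. The supernatant was analyzed by radio-HPLC with 30 s fractions γ-counted to give the intact fraction. Triplicates.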

[2] = Drug uptake in liver of female nude mouse harboring null mutation of CD1 antigen complex at 5.1 to 7.4 MBq, iv measured after 15 to 60 mins by gamma counter analysis; type: ADME, organism-based; conditions: in vivo, dose lower 5.1 MBq, time lower 15 min, dose upper 7.4 MBq, time upper 60 min
Method in brief: (§2)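 Female CD1 nude mice, 6–8 weeks old (20–25 g), received the radiotracer through the lateral tail vein. At 15, 30 and 60 min p.i. (n = 3 per time point) blood was drawn by cardiac puncture and the animals were euthanized. Organs were excised, weighed and γ-counted. Uptake is expressed as %ID/g.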

[3] = Drug uptake in tumor of female nude mouse harboring null mutation of CD1 antigen complex xenografted with human HT-29 cells with decreased FAP positive tumor area at 5 to 7.4 MBq, iv measured after 60 mins by immunohistochemistry analysis; type: ADME, organism-based, Neoplasm; conditions: in vivo, 1 h, dose 5-7.4 MBq
[4] = Octanol/water partition coefficient, logD of compound at 74 kBq incubated for 2 mins by gamma counter method; type: physicochemical
Method in brief: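 Octanol and PBS phases were mixed and vortexed for 2 min, then centrifuged at 3,000 rpm for 10 min. Aliquots of 0.5 mL from each phase were γ-counted and corrected for mass and density. LogD was taken as log10 of the octanol/PBS radioactivity ratio.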

[5] = Stability in PBS assessed as drug degradation at 185 kBq measured upto 60 mins by radio-HPLC analysis; type: physicochemical; conditions: buffer, 1 h; method in brief: as §1
[6] = Ratio of drug level in tumor to muscle of female nude mouse harboring null mutation of CD1 antigen complex xenografted with human U-87 MG cells at 5 to 7.4 MBq, iv measured at 60 mins postinjection by gamma counter analysis; type: ADME, organism-based; conditions: in vivo, 1 h, dose 5-7.4 MBq
Method in brief: (§3)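 Subcutaneous U-87MG xenografts (5×10^6 cells in DPBS, hind flank) were grown in female CD1 nude mice to about 200 mm3. After tail-vein radiotracer injection and a 60 min dynamic PET scan, tissues were harvested at 60 min p.i. and γ-counted (%ID/g). Tumor-to-tissue ratios are means ± SD of individual ratios, n=4 per tracer.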

[7] = Stability in CD1 mouse plasma assessed as drug degradation at 185 kBq measured upto 60 mins by radio-HPLC analysis; type: ADME, cell-free; conditions: 1 h; method in brief: as §1
[8] = Drug uptake in bone structures of female nude mouse harboring null mutation of CD1 antigen complex xenografted with human U-87 MG cells at 5 to 7.4 MBq, iv measured after 60 mins by gamma counter analysis; type: ADME, organism-based, Bone element; conditions: in vivo, 1 h, dose 5-7.4 MBq
[9] = Ratio of drug level in tumor to small intestine of female nude mouse harboring null mutation of CD1 antigen complex xenografted with human U-87 MG cells at 5 to 7.4 MBq, iv measured at 60 mins postinjection by gamma counter analysis; type: ADME, organism-based; conditions: in vivo, 1 h, dose 5-7.4 MBq; method in brief: as §3
[10] = Drug uptake in tumor of female nude mouse harboring null mutation of CD1 antigen complex xenografted with human U-87 MG cells at 5 to 7.4 MBq, iv measured at 60 mins by PET/CT analysis; type: ADME, organism-based, Neoplasm; conditions: in vivo, 1 h, dose 5-7.4 MBq
Method in brief: (§4)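 U-87MG xenografts (5×10^6 cells, subcutaneous flank) were grown in female CD1 nude mice to about 200 mm3. Dynamic whole-body PET over 60 min p.i. was followed by CT. Images were reconstructed with OSEM 3D and expressed as %ID/mL to give time-activity curves. For blocking, the FAP inhibitor (5 mg/kg) was given via the tail vein 30 min before the tracer; n=4.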

[11] = Stability in PBS assessed as compound remaining at 185 kBq measured upto 60 mins by radio-HPLC analysis; type: physicochemical; conditions: read-out: Stability; method in brief: as §1
[12] = Ratio of drug level in tumor to liver of female nude mouse harboring null mutation of CD1 antigen complex xenografted with human U-87 MG cells at 5 to 7.4 MBq, iv measured at 60 mins postinjection by gamma counter analysis; type: ADME, organism-based; conditions: in vivo, 1 h, dose 5-7.4 MBq; method in brief: as §3
[13] = Drug uptake in tumor of female nude mouse harboring null mutation of CD1 antigen complex xenografted with human U-87 MG cells at 5 to 7.4 MBq, iv pretreated with (S)-N-(2-(2-cyano-4,4-difluoropyrrolidin-1-yl)-2-oxoethyl)quinoline-4-carboxamide for 30 mins followed by radioligand addition and measured measured after 60 mins by PET/CT analysis; type: ADME, organism-based, Neoplasm; conditions: in vivo, 1 h, dose 5-7.4 MBq; method in brief: as §4
[14] = Drug uptake in skull of female nude mouse harboring null mutation of CD1 antigen complex xenografted with human U-87 MG cells at 5 to 7.4 MBq, iv measured after 60 mins by gamma counter analysis; type: ADME, organism-based; conditions: in vivo, 1 h, dose 5-7.4 MBq
[15] = Drug uptake in kidney of female nude mouse harboring null mutation of CD1 antigen complex assessed as increase in renal excretion at 5.1 to 7.4 MBq, iv measured after 15 to 60 mins by gamma counter analysis; type: ADME, organism-based; conditions: in vivo, dose lower 5.1 MBq, time lower 15 min, dose upper 7.4 MBq, time upper 60 min; method in brief: as §2
[16] = Drug uptake in urinary bladder of female nude mouse harboring null mutation of CD1 antigen complex assessed as increase in renal excretion at 5.1 to 7.4 MBq, iv measured after 15 to 60 mins by gamma counter analysis; type: ADME, organism-based; conditions: in vivo, dose lower 5.1 MBq, time lower 15 min, dose upper 7.4 MBq, time upper 60 min; method in brief: as §2
[17] = Ratio of drug level in tumor to blood of female nude mouse harboring null mutation of CD1 antigen complex xenografted with human U-87 MG cells at 5 to 7.4 MBq, iv measured at 60 mins postinjection by gamma counter analysis; type: ADME, organism-based; conditions: tumour, 1 h, dose 5-7.4 MBq; method in brief: as §3
[18] = Stability in female nude mouse harboring null mutation of CD1 antigen complex assessed as drug degradation at 5.1 to 7.4 MBq, iv measured at 60 mins by radio-HPLC analysis; type: ADME, organism-based; conditions: 1 h, dose 5.1-7.4 MBq
Method in brief: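 Female CD1 nude mice received 5.1–7.4 MBq i.v. EDTA blood collected at 15, 30 and 60 min p.i. (n=3 per time point) was centrifuged to plasma, deproteinized with cold ACN and centrifuged. The supernatant was analyzed by radio-HPLC with 30 s fractions γ-counted to give the percent intact tracer.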

[19] = Drug uptake in intestine of female nude mouse harboring null mutation of CD1 antigen complex at 5.1 to 7.4 MBq, iv measured after 15 to 60 mins by gamma counter analysis; type: ADME, organism-based; conditions: in vivo, dose lower 5.1 MBq, time lower 15 min, dose upper 7.4 MBq, time upper 60 min; method in brief: as §2
[20] = Drug uptake in tumor of female nude mouse harboring null mutation of CD1 antigen complex xenografted with human U-87 MG cells with increased FAP positive tumor area at 5 to 7.4 MBq, iv measured after 60 mins by immunohistochemistry analysis; type: ADME, organism-based, Neoplasm; conditions: in vivo, 1 h, dose 5-7.4 MBq

Chain of Dipeptidyl peptidase 8 (Q6V1X1 whole entry): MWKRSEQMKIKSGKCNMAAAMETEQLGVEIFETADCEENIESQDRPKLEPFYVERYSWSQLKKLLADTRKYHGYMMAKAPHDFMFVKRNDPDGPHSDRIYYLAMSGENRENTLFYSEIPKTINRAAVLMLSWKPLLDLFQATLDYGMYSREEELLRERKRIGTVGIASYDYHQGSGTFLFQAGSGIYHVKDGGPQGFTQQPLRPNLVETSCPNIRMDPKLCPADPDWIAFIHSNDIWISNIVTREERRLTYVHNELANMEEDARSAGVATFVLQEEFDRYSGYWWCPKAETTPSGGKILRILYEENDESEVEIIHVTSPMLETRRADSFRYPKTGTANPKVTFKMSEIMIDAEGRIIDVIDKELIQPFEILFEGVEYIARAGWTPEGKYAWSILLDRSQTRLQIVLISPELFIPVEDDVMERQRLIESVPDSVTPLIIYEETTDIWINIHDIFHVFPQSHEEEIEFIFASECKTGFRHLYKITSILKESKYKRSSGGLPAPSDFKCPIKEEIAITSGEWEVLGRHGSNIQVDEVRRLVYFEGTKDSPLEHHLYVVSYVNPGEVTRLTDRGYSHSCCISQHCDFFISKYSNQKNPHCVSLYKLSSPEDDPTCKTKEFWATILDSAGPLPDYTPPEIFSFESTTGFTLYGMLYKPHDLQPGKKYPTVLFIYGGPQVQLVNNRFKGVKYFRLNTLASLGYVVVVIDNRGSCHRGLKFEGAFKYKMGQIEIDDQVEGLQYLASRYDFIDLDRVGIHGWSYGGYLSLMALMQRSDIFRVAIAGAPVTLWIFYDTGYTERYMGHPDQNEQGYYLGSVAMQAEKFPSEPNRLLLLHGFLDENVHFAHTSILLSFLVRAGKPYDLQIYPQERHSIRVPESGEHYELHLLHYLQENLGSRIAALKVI
Chain of Dipeptidyl peptidase 9 (Q86TI2 whole entry): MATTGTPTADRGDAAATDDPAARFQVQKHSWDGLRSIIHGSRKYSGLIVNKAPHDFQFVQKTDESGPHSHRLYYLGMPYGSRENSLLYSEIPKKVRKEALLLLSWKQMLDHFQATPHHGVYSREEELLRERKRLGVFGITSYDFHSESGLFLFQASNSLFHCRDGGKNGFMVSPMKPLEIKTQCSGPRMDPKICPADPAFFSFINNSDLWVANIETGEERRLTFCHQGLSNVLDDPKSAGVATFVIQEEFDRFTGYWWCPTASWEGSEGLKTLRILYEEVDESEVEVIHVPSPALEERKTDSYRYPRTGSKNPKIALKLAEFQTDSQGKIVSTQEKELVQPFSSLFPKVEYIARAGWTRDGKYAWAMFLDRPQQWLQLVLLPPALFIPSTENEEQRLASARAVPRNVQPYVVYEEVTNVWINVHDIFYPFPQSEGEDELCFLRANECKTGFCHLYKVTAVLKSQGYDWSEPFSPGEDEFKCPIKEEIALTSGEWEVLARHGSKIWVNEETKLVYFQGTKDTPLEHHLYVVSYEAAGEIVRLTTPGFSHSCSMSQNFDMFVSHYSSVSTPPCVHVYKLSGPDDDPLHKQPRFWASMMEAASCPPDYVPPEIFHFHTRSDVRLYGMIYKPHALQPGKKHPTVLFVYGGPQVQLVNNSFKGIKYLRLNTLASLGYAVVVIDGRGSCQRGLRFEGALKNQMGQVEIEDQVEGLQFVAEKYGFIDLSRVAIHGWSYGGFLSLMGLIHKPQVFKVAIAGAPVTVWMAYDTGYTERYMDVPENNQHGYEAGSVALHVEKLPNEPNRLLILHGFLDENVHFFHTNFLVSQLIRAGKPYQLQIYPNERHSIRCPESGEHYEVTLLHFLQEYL
Chain of Dipeptidyl peptidase 4 (P27487 whole entry): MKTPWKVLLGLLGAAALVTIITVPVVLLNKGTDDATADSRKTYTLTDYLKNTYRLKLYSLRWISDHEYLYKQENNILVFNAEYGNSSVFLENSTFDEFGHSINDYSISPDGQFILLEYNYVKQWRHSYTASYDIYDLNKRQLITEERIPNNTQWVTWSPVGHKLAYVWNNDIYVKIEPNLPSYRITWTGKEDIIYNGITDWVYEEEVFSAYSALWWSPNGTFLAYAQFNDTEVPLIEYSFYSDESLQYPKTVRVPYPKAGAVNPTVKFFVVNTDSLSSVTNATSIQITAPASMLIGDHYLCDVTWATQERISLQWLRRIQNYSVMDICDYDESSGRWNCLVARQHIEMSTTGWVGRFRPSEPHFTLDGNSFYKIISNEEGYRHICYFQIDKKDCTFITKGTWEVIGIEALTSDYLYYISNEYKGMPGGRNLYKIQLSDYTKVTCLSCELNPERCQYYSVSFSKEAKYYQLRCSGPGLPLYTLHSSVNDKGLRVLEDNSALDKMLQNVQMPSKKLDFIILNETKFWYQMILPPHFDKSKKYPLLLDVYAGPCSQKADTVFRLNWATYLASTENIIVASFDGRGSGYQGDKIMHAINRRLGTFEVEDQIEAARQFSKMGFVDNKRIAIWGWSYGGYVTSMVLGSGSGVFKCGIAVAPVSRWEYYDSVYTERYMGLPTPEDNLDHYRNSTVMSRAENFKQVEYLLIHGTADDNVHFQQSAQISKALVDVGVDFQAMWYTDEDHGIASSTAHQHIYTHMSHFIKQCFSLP

Structure (SMILES) | IC50 (Prolyl endopeptidase FAP) [µM] | IC50 (Dipeptidyl peptidase 2) [µM] | IC50 (Dipeptidyl peptidase 9) [µM] | IC50 (Dipeptidyl peptidase 8) [µM] | IC50 (Dipeptidyl peptidase 4) [µM] | IC50 (Prolyl endopeptidase) [µM] | other results
CC1(C)O[C@@H](CF)[C@H](COc2ccc3nccc(C(=O)NCC(=O)N4CC(F)(F)C[C@H]4C#N)c3c2)O1 | 0.00046 | > 10 | > 10 | > 10 | > 10 | > 10 | –
N#C[C@@H]1CC(F)(F)CN1C(=O)CNC(=O)c1ccnc2ccc(OCC(O)CF)cc12 (stereo not given in full) | 0.00437 | > 10 | > 10 | > 10 | > 10 | > 10 | –
C[N+](C)(CF)CCCOc1ccc2nccc(C(=O)NCC(=O)N3CC(F)(F)C[C@H]3C#N)c2c1 | – | > 10 | – | – | – | – | –
N#C[C@@H]1CC(F)(F)CN1C(=O)CNC(=O)c1ccnc2ccc(OCC(O)C[18F])cc12 (stereo not given in full) | – | – | – | – | – | – | remaining at 1 h, 185 kBq [1]: > 70%; Drug uptake [2]: Active; Drug uptake [3]: Not Active; logD at 2 min [4]: 0.18; Stability [5]: Stable; Ratio [6]: 3.6; Stability [7]: Stable; Drug uptake [8]: Active; Ratio [9]: 0.16; Drug uptake [10]: < 3 %ID/ml; remaining at 1 h, 185 kBq [11]: > 70%; Ratio [12]: 2.37; Drug uptake [13]: Not Active; Drug uptake [14]: Active; Drug uptake [15]: Active; Drug uptake [16]: Active; Ratio [17]: 6.58; Stability [18]: Unstable; Drug uptake [19]: Active; Drug uptake [20]: Active
COC(CF)COc1ccc2nccc(C(=O)NCC(=O)N3CC(F)(F)C[C@H]3C#N)c2c1 (stereo not given in full) | 0.0014 | > 10 | 1.6 | 5.8 | > 10 | > 10 | –
N#C[C@@H]1CC(F)(F)CN1C(=O)CNC(=O)c1ccnc2ccc(OC[C@H](O)[C@@H](O)CF)cc12 | 0.00177 | > 10 | > 10 | > 10 | > 10 | > 10 | –
